Test results from ChEMBL document CHEMBL2406965, “Optimization of N-benzoylindazole derivatives as inhibitors of human neutrophil elastase” (J Med Chem, 2013).
pIC50: −log10 of the molar value. Active and inactive are the calls of the source. No cut-off for these calls is given here.

Assays:
[1] = biological target: T1, Neutrophil elastase (Homo sapiens, UniProt P08246); experiment: Inhibition of human neutrophil elastase using N-methylsuccinyl-Ala-Ala-Pro-Val-7-amino-4-methylcoumarin as substrate measured every 30 seconds for 10 mins by fluorescence microplate reader analysis
T1 sequence (P08246 whole entry): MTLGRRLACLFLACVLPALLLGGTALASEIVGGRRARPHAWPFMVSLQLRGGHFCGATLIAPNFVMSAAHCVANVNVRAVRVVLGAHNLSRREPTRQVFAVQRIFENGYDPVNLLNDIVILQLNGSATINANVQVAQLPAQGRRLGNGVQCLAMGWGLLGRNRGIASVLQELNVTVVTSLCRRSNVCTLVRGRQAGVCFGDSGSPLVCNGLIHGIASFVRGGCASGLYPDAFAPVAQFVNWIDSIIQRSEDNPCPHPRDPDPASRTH

[2] = biological target: Chymotrypsinogen B (Homo sapiens, UniProt P17538); experiment: Inhibition of human pancreatic chymotrypsin using Suc-Ala-Ala-Pro-7-amino-4-methylcoumarin as substrate by fluorescence microplate reader analysis
Chymotrypsinogen B, sequence (P17538 34-164 limits assumed, other chains not shown): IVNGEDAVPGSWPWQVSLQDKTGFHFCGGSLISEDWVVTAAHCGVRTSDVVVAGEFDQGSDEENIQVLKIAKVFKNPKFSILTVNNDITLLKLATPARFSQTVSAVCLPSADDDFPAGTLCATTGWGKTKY
Chymotrypsinogen B, sequence (P17538 167-263 limits assumed, other chains not shown): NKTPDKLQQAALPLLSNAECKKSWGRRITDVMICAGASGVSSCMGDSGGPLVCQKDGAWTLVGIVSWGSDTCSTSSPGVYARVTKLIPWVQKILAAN

[3] = biological target: Prothrombin (Homo sapiens, UniProt P00734); experiment: Inhibition of human plasma thrombin using benzonyl-Phe-Val-Arg-7-amino-4-methylcoumarin as substrate by fluorescence microplate reader analysis
[4] = biological target: T2, Plasma kallikrein (Homo sapiens, UniProt P03952); experiment: Inhibition of human plasma kallikrein using benzyloxycarbonyl-Phe-Arg-7-amino-4-methylcoumarin as substrate at 50 uM by fluorescence microplate reader analysis
T2 sequence (P03952 20-390 limits assumed): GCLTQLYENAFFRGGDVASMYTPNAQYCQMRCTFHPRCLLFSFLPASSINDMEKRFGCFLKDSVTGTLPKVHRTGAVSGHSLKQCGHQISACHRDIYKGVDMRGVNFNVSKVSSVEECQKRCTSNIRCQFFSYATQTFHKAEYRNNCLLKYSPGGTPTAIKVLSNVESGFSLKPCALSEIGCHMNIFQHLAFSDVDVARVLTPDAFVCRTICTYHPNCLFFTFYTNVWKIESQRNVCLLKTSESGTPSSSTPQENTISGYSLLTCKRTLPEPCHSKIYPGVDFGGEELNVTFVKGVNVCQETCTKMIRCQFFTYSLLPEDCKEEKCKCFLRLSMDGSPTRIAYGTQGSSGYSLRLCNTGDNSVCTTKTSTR
T2 sequence (P03952 391-638 limits assumed): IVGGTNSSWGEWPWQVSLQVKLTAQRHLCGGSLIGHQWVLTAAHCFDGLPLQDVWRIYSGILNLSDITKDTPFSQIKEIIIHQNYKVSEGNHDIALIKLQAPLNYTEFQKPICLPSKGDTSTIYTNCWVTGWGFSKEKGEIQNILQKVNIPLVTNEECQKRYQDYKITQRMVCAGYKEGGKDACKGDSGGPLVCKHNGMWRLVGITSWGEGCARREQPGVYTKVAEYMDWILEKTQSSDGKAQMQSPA

[5] = biological target: T3, Urokinase-type plasminogen activator (Homo sapiens, UniProt P00749); experiment: Inhibition of human urokinase using benzyloxycarbonyl-Gly-Gly-Arg-7-amino-4-methylcoumarin as substrate by fluorescence microplate reader analysis
[6] = Half life in phosphate buffer at pH 7.3; assay type: physicochemical
[7] = biological target: Cathepsin D (Homo sapiens) (UniProt P07339); experiment: Inhibition of human spleen cathepsin D using MOCAc-Gly-Lys-Pro-Ile-Leu-Phe-Phe-Arg-Leu-Lys (Dnp)-D-Arg-NH2 as substrate at 50 uM by fluorescence microplate reader analysis
Cathepsin D (Homo sapiens), sequence (P07339 65-162 limits assumed): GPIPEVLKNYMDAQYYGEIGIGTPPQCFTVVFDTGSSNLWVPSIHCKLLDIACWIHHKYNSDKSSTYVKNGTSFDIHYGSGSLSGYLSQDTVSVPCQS
Cathepsin D (Homo sapiens), sequence (P07339 169-412 limits assumed): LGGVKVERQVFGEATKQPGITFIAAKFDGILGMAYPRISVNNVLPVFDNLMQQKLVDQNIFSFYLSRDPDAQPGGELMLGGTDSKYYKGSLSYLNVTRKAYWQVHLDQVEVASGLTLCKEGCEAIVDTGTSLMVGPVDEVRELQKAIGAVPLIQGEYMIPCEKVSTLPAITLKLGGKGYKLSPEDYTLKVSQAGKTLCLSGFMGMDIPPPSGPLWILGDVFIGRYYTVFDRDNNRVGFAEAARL
Method in brief: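 Cathepsin D from human spleen, 0.1 U/mL, in 0.1 M sodium acetate pH 5.0 with 5 μM MOCAc peptide substrate, 25 °C. Highest compound concentration tested 50 μM.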

[8] = biological target: T2, Plasma kallikrein; experiment: Inhibition of human plasma kallikrein using benzyloxycarbonyl-Phe-Arg-7-amino-4-methylcoumarin as substrate by fluorescence microplate reader analysis
[9] = biological target: T4, Neutrophil elastase (Homo sapiens) (UniProt P08246); experiment: Reversible inhibition of human neutrophil elastase using N-methylsuccinyl-Ala-Ala-Pro-Val-7-amino-4-methylcoumarin as substrate at 5 uM after 1 to 2 hrs by fluorescence microplate reader analysis
T4 sequence (whole entry): T1 sequence (P08246 whole entry)

[10] = biological target: T4, Neutrophil elastase (Homo sapiens); experiment: Inhibition of human neutrophil elastase using N-methylsuccinyl-Ala-Ala-Pro-Val-7-amino-4-methylcoumarin as substrate at 5 uM after 4 hrs by fluorescence microplate reader analysis
[11] = biological target: T3, Urokinase-type plasminogen activator; experiment: Inhibition of human urokinase using benzyloxycarbonyl-Gly-Gly-Arg-7-amino-4-methylcoumarin as substrate at 50 uM by fluorescence microplate reader analysis
[12] = biological target: T4, Neutrophil elastase (Homo sapiens); experiment: Competitive inhibition of human neutrophil elastase using N-methylsuccinyl-Ala-Ala-Pro-Val-7-amino-4-methylcoumarin as substrate by Lineweaver-Burk plot analysis
[13] = biological target: T4, Neutrophil elastase (Homo sapiens); experiment: Inhibition of human neutrophil elastase using N-methylsuccinyl-Ala-Ala-Pro-Val-7-amino-4-methylcoumarin as substrate at 5 uM after 5 hrs by fluorescence microplate reader analysis
[14] = biological target: T4, Neutrophil elastase (Homo sapiens); experiment: Inhibition of human neutrophil elastase using N-methylsuccinyl-Ala-Ala-Pro-Val-7-amino-4-methylcoumarin as substrate at 50 uM measured every 30 seconds for 10 mins by fluorescence microplate reader analysis

| pIC50 [1] | pIC50 [2] | pIC50 [3] | inhibition [4] | pIC50 [5] | SMILES | further results |
| --- | --- | --- | --- | --- | --- | --- |
| 6.96 | – | – | – | – | CCOC(=O)c1nn(C(=O)c2cccc(C)c2)c2ccc(OC(F)(F)F)cc12 | – |
| 6.85 | – | – | – | – | CCOC(=O)c1nn(C(=O)c2cccc(C)c2)c2ccc(N(C)C)cc12 | – |
| – | 7.18 | 5.72 | inactive | 5.18 | Cc1cccc(C(=O)n2nc(C#N)c3ccccc32)c1 | – |
| – | – | – | inactive | – | COC(=O)c1nn(C(=O)c2cccc(OC)c2)c2ccc(Br)cc12 | – |
| – | 7.68 | 7.09 | inactive | 6.32 | CCOC(=O)c1nn(C(=O)c2cccc(OC)c2)c2ccc([N+](=O)[O-])cc12 | – |
| 7.30 | – | – | – | – | COC(=O)c1nn(C(=O)c2ccsc2)c2ccc([N+](=O)[O-])cc12 | – |
| 7.30 | – | – | – | – | CCCC(=O)Nc1ccc2c(c1)c(C(=O)OCC)nn2C(=O)c1cccc(C)c1 | – |
| 7.70 | 7.42 | 6.19 | inactive | 6.51 | COC(=O)c1nn(C(=O)c2cccc(C)c2)c2cc([N+](=O)[O-])ccc12 | t1/2 [6]: 41.5 min; inhibition [7]: inactive |
| – | 6.85 | 7.41 | inactive | 4.83 | CCOC(=O)c1nn(C(=O)c2cccc(C)c2)c2ccc(NC(=O)CC)cc12 | – |
| 7.10 | – | – | inactive | – | COC(=O)c1nn(C(=O)c2cccc(C)c2)c2ccc(Br)cc12 | – |
| 7.52 | 7.51 | 6.08 | – | 6.21 | COC(=O)c1nn(C(=O)c2ccccc2)c2ccc([N+](=O)[O-])cc12 | pIC50 [8]: 4.95; inhibition [9]: Active; t1/2 [6]: 37.9 min; inhibition [7]: inactive |
| 6.80 | – | – | – | – | COC(=O)c1nn(C(=O)c2ccsc2)c2ccc(Br)cc12 | – |
| 6.85 | – | – | – | – | CCOC(=O)c1nn(C(=O)c2cccc(C)c2)c2ccc(OC)cc12 | – |
| – | – | 5.96 | inactive | 6.36 | COC(=O)c1nn(C(=O)c2cccc(C)c2)c2ccc([N+](=O)[O-])cc12 | inhibition [10]: Active; t1/2 [6]: 47.8 min; inhibition [7]: inactive |
| 7.52 | 7.34 | 6.43 | inactive | 4.60 | CCOC(=O)c1nn(C(=O)c2ccsc2)c2ccc([N+](=O)[O-])cc12 | inhibition [9]: Active; t1/2 [6]: 32.8 min; inhibition [7]: inactive |
| 7.52 | – | 6.51 | inactive | 4.86 | CCOC(=O)c1nn(C(=O)c2cccc(C)c2)c2ccc(NC(C)=O)cc12 | inhibition [10]: Active; t1/2 [6]: 78.8 min; inhibition [7]: inactive |
| 6.59 | – | – | – | – | CCOC(=O)c1nn(C(=O)c2ccsc2)c2ccc(Br)cc12 | – |
| – | 7.40 | 6.32 | inactive | 5.82 | CCOC(=O)c1nn(C(=O)c2cccc(C)c2)c2ccc([N+](=O)[O-])cc12 | – |
| 7.92 | 6.43 | 6.80 | inactive | – | CCOC(=O)c1nn(C(=O)c2cccc(C)c2)c2ccc(NC(=O)C3CC3)cc12 | inhibition [11]: inactive; inhibition [12]: Active; inhibition [13]: Active; t1/2 [6]: 51.7 min; inhibition [7]: inactive |
| 7.70 | – | – | – | – | CCOC(=O)c1nn(C(=O)c2ccccc2)c2ccc([N+](=O)[O-])cc12 | – |
| – | – | – | – | – | COC(=O)c1nn(C(=O)c2cccc(C)c2)c2c([N+](=O)[O-])cccc12 | inhibition [14]: inactive |
| 7.40 | – | – | – | – | N#Cc1nn(C(=O)c2ccccc2)c2ccccc12 | – |
| 7.10 | – | – | – | – | CCOC(=O)c1nn(C(=O)c2ccccc2)c2ccc(OC)cc12 | – |
